Active and inactive are the calls of the source. The rule behind the calls is not given here.
Legend:
[1] = molecular target: T1, AMP-activated protein kinase, AMPK (Homo sapiens) (UniProt P54646+O43741+P54619+Q9UGJ0+Q9Y478+Q13131+Q9UGI9); experiment: Activation of AMPK in human HepG2 cells assessed as induction of glucose consumption at 10 uM treated over 24 hrs by glucose oxidase method relative to control; format: cell-based
Method in brief: (§1)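 HepG2 cells kept in DMEM (25 mM D-glucose) with 10% serum at 37 °C, 5% CO2. At 80-90% confluence the medium was switched to serum-free RPMI-1640 with 11.1 mM glucose and 0.2% BSA. Compounds in DMSO (0.5% v/v vehicle control) were given for 24 h. Medium glucose was read by glucose oxidase; consumption = cell-free blank wells minus cell wells. Student's t test against control.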

[2] = system: Mus musculus; experiment: Hypoglycemic activity in db/db mouse assessed as decrease in blood glucose level at 30 mg/kg, po administered as single dose measured at 3 hrs post last dose (reference value: 0.0 +/- 4.1%); format: functional; parameters: scale not given: the % may be the effect or the level left
[3] = system: Mus musculus; experiment: Hypoglycemic activity in db/db mouse assessed as decrease in blood glucose level at 30 mg/kg, po treated for 1 week measured at 3 hrs post last dose (reference value: 0.0 +/- 8.6%); format: functional; parameters: scale not given: the % may be the effect or the level left
[4] = system: Mus musculus; experiment: Hypoglycemic activity in db/db mouse assessed as decrease in blood glucose level at 30 mg/kg, po treated for 2 week measured at 3 hrs post last dose (reference value: 0.0 +/- 4.0%); format: functional; parameters: scale not given: the % may be the effect or the level left
[5] = system: Mus musculus; experiment: Hypoglycemic activity in db/db mouse assessed as decrease in blood glucose level at 30 mg/kg, po treated for 3 week measured at 3 hrs post last dose (reference value: 0.0 +/- 6.8%); format: functional; parameters: scale not given: the % may be the effect or the level left
[6] = system: Mus musculus; experiment: Toxicity in db/db mouse assessed as increase in body weight at 30 mg/kg, po treated for 1 to 3 weeks measured at 3 hrs post last dose relative to control; format: organism-based; details: in vivo
[7] = system: Mus musculus; experiment: Hypolipemic activity in db/db mouse assessed as plasma fasting triglyceride level at 30 mg/kg, po treated for 3 consecutive weeks (reference value: 0.70 to 0.97 mM); format: functional
[8] = system: Mus musculus; experiment: Hypolipemic activity in db/db mouse assessed as total plasma cholesterol level at 30 mg/kg, po treated for 3 consecutive weeks (reference value: 6.05 to 6.98 mM); format: functional
[9] = molecular target: T1, AMP-activated protein kinase, AMPK (Homo sapiens); experiment: Activation of AMPK in human HepG2 cells assessed as induction of glucose consumption at 0.1 uM treated over 24 hrs by glucose oxidase method relative to control; format: cell-based; method in brief: as §1
[10] = molecular target: T1, AMP-activated protein kinase, AMPK (Homo sapiens); experiment: Activation of AMPK in human HepG2 cells assessed as induction of glucose consumption at 1 uM treated over 24 hrs by glucose oxidase method relative to control; format: cell-based; method in brief: as §1
[11] = system: HepG2; experiment: Induction of AMPKalpha phosphorylation at Thr172 residue in human HepG2 cells at 10 uM by Western blot analysis; format: cell-based
Method in brief: (§2)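 HepG2 cells were treated at 10 μM and lysed in pH 7.5 Tris buffer containing NaF, β-glycerophosphate, EDTA/EGTA, Triton X-100 and protease inhibitors, then cleared at 10,000 × g for 30 min at 4 °C. Equal lysate volumes were run on 8% SDS-PAGE and transferred to PVDF. Blots were probed for p-AMPKα (Thr172) and p-ACC (Ser79) with HRP secondary antibodies.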

[12] = system: HepG2; experiment: Activation of AMPKalpha in human HepG2 cells assessed as ACC phosphorylation at Ser79 residue at 10 uM by Western blot analysis; format: cell-based; method in brief: as §2
[13] = molecular target: T1, AMP-activated protein kinase, AMPK (Homo sapiens); experiment: Activation of AMPK in human HepG2 cells assessed as induction of glucose consumption treated over 24 hrs by glucose oxidase method; format: cell-based; method in brief: as §1

SMILES	Activity [1]	Activity [9]	Activity [10]	Activity [11]	Activity [12]	Activity [13]	other results
O=C(O)C1CCc2c(c3cc4c(cc3n2S(=O)(=O)c2ccc(Cl)cc2)OCO4)C1 (stereo not given)	47.5%	–	–	–	–	–	–
Cc1c(CC(=O)O)c2cc(OCc3ccccc3)ccc2n1C(=O)c1ccc(Cl)cc1	–	–	–	–	–	–	Activity [2]: 32.9%; Activity [3]: 25.7%; Activity [4]: 30.3%; Activity [5]: 13.5%; Activity [6]: 8.5%; Activity [7]: 0.79 mM; Activity [8]: 7.78 mM
Cc1ccc(Cn2c3c(c4cc(OCc5ccccc5)ccc42)CC(C(=O)O)CC3)cc1 (stereo not given)	42.2%	–	–	–	–	–	–
COc1ccc2c(c1)c1c(n2C(=O)c2ccc(Cl)cc2)CCC(C(=O)O)C1 (stereo not given)	50.5%	–	–	–	–	–	–
O=C(O)C1CCc2c(c3cc(OCc4ccccc4)ccc3n2C(=O)c2ccc(Cl)cc2)C1 (single isomer, unassigned; (-))	76.4 to 85.5%	12.9%	35.6%	Active	Active	Dose-dependent effect	–
CC(Oc1ccc2c(c1)c1c(n2C(=O)c2ccc(Cl)cc2)CCC(C(=O)O)C1)c1ccccc1 (stereo not given)	62.1 to 68.7%	4.89%	32.2%	Active	Active	Dose-dependent effect	–
O=C(O)C1CCc2c(c3cc(OCc4ccccc4)ccc3n2Cc2ccc(F)cc2)C1 (stereo not given)	34.3%	–	–	–	–	–	–
O=C(O)C1CCc2c(c3cc(OCc4ccccc4)ccc3n2C(=O)c2ccc(Cl)cc2)C1 (stereo in doubt; (+)-7a)	55.3 to 60.6%	1.79%	27.3%	Active	Active	Dose-dependent effect	–
O=C(O)C1CCc2[nH]c3ccc(OCc4ccccc4)cc3c2C1 (stereo not given)	48.4 to 52.3%	29%	37.2%	Active	Active	Dose-dependent effect	–
COc1ccc(S(=O)(=O)n2c3c(c4cc5c(cc42)OCO5)CC(C(=O)O)CC3)cc1 (stereo not given)	40.3%	–	–	–	–	–	–
O=C(O)c1ccccc1-c1ccc(Cn2c3c(c4cc(OCc5ccccc5)ccc42)CC(C(=O)O)CC3)cc1 (stereo not given)	27.5%	–	–	–	–	–	–
O=C(O)C1CCc2c(c3cc(OCc4ccccc4)ccc3n2S(=O)(=O)c2ccc(Cl)cc2)C1 (stereo not given)	64.5%	–	–	–	–	–	Activity [2]: 15.5%; Activity [3]: 28.9%; Activity [4]: 16.3%; Activity [5]: 14.3%; Activity [6]: 3.7%; Activity [7]: 0.99 mM; Activity [8]: 6.91 mM
